FLuc act counter – affects firefly luciferase, flagging false hits in luciferase stimulation screens; P08659; ATPlite luciferase biochemical, luminescence, 10 min; 0 = ATP-free wells, 1 = DMSO control; activation factor at 10 µM; 200,000 tested, under 10 active; AID 1027;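 active means luciferase activation factor, scaled between plate controls, of at least 2 with compound at 10 µM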
Target sequence (P08659 whole entry, looked up): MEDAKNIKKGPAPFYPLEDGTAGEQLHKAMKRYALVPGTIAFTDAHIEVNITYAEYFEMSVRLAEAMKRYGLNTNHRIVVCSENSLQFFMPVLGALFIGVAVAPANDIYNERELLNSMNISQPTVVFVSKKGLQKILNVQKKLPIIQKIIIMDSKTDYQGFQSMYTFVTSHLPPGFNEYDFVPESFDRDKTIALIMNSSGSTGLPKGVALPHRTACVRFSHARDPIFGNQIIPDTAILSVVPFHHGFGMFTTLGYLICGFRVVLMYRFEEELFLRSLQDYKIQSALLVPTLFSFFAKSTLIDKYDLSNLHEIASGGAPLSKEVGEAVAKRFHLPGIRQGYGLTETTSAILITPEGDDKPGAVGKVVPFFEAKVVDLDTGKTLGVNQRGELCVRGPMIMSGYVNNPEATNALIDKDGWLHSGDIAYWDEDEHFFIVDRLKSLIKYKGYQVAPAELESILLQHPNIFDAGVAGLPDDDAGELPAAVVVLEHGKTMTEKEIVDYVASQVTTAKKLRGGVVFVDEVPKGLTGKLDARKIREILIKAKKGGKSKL
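Material: luciferase plus luciferin reagent, cell-free. Medium: PBS buffer for ATP. Also added: ATP substrate, dispensed from a 10.24 µM working solution in PBS. Doses: test compounds dosed from 2 mM stocks in 100% DMSO. Incubation: 10 min post-reagent at room temperature. Technique: light output (luminescence). Read-out basis: luminescence gain marking luciferase activators.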
STAT3 inh-1 – STAT3 signaling inhibition; U3A cells, IL-6 STAT3-luciferase reporter, luminescence; host cell line lacks STAT1; inhibition, % at 5.5 µM; 190,000 tested, 0.89% active; AID 862;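 active means inhibition above the mean inhibition across all screened compounds plus 3 SD, cut at about 44% in these data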;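 further: 0% = DMSO only wells and 100% = 100 µM nifuroxazide control wells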
TRAIL sens C8 – sensitizes caspase-8 expressing cells to TRAIL. NB7+C8 cells + TRAIL, ATPlite viability luminescence. inhibition (viability loss, TRAIL sensitization), % at 10 µM. 360,000 tested, 1% active;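 active means compounds causing at least 50% loss of cell viability in the single-dose screen, relative to plate controls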
FLuc inh counter – Photinus pyralis luciferase inhibition counter-screen; 200,000 tested, 1.5% active; inhibition, % at 10 µM; P08659; AID 1006; ATPLite firefly luciferase biochemical luminescence, 10 min;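 active means inhibition above about 50% when tested at 10 µM, limit read from the data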
HSP90 refold inh – inhibitors of HSP90 luciferase refolding in rabbit reticulocyte lysate; inhibition, % at 5.6 µM; luciferase refolding luminescence, 3 h; 290,000 tested, 0.91% active;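 active means inhibition above the screen-wide mean plus 3 SD, computed separately per campaign, cut at about 16% in these data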;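 further: 0% = DMSO wells and 100% = 60 µM geldanamycin wells; inhibitors lower the luminescence because luciferase stays unfolded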
PPC-1+TRAIL kill – compounds killing PPC-1 cancer cells with TRAIL present (potentiator screen, no TRAIL-free arm) | 220,000 tested, 0.41% active | PPC-1 cells + TRAIL, ATPLite viability luminescence | AID 1443 | cell killing (% activity), % at 4 µM or 5 µM;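 active means cell killing above 50% in the first pass at 4 µM, then a duplicate retest at 5 µM averaging 50% or more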;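 further: plate controls were cells with TRAIL plus DMSO for no effect and medium-only wells lacking cells for full effect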
STAT3 inh-2 – STAT3 inhibition, confirmation assay | shares compounds with STAT3 inh-1 | U3A cells, IL-6 STAT3 luciferase reporter, luminescence; cell line lacks STAT1 | inhibition, % at 5.7 µM | 1,200 tested, 45% active;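 active means inhibition above the hit cutoff computed for the primary STAT3 screen, cut at about 44% in these data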;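 further: 0% = IL-6 plus DMSO and 100% = IL-6 plus nifuroxazide control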
NFkB inh 2 – inhibits NF-kappaB, counter-screen to STAT3 inhibitors; shares compounds with STAT3 inh-1; HEK293T NF-kB luciferase reporter, TNF-alpha induced; inhibition, % at 5.7 µM; 1,200 tested, 36% active; AID 1308;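 active means inhibition above the mean of solvent-only control wells plus 3 SD, cutoff set per campaign, cut at about 13% in these data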;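 further: 0% = TNF-alpha with DMSO and 100% = TNF-alpha with MG high control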
STAT1 inh STAT3c – counter-screen for STAT3 inhibitors: STAT1 inhibition; shares compounds with STAT3 inh-1; NIH 3T3 STAT1-luciferase reporter, IFN-gamma induced, luminescence; inhibition, % at 5.7 µM; 1,200 tested, 27% active;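 active means inhibition above the mean plus 3 SD of solvent-only control wells, limit set per screening run, cut at about 16% in these data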;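 further: 0% = DMSO with IFN-gamma and 100% = nifuroxazide control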
* = called active by the depositor; x = no result shown. The list is not random: actives were taken first. Their share in the collection is about 2.2%.

SMILES	FLuc act counter	STAT3 inh-1	TRAIL sens C8	FLuc inh counter	HSP90 refold inh	PPC-1+TRAIL kill	STAT3 inh-2	NFkB inh 2	STAT1 inh STAT3c
CCNC(=O)C1CCCN(C(=O)Cc2ccc3ccccc3c2)CC1 (stereo unspecified)	x	x	-10.6	x	x	x	x	x	x
CC(C)C/C(O)=C/c1nc2cc(Cl)ccc2oc1=O	1	-9.2	15.1	-3.3	6.4	29.6	x	x	x
CCOc1ncccc1C(=O)OCC(=O)NCc1ccccc1	x	x	-10.6	x	x	x	x	x	x
CCOc1ccc(-n2c(-c3ccccc3)c[n+]3c2CCCCC3)cc1	1.1	74.5*	39.8	-5.0	-1.9	24.8	76.4*	2.5	24.5*
C=CCn1c(C)cc(C(=O)COc2ccc(C)nc2[N+](=O)[O-])c1C	0.9	54.3*	8.6	8.3	-3.8	12.1	3.0	5.1	-16.7
CC(C)N1CCC(C)(C(=O)Nc2cccc(Oc3ccccc3)c2)C1 (stereo unspecified)	x	x	9.2	x	x	x	x	x	x
O=C(Nc1ccccc1)c1cc2ccccc2o1	0.3	43.5*	55.8*	74.0*	13.0	31.8	10.4	-43.0	-119.9
COc1ccccc1N1CCN(C(=O)CSc2nnc3n2C(C)(C)Cc2ccccc2-3)CC1	1.1	56.8*	25.3	-5.8	1.4	3.0	52.6*	14.1*	18.7*
CC1Cc2cc(-c3csc(NC(=O)Cc4cccs4)n3)ccc2N1S(C)(=O)=O (stereo unspecified)	1	78.9*	45.1	-2.7	-1.7	0.7	78.9*	28.9*	14.5
Cc1ccc(S(=O)(=O)N2CCN(c3ncnc4sccc34)CC2)cc1C	x	x	46.2	x	x	x	x	x	x
C/C(=N\NC(=O)c1ccccc1[N+](=O)[O-])c1ccc(Br)s1	1.1	2.0	-5.2	-6.4	2.6	4.4	x	x	x
CCOc1ccccc1OCCCC(=O)NNC(=O)c1nn(C)c(=O)c2ccccc12	x	x	-4.1	x	x	x	x	x	x
O=C(COc1cc2oc(=O)c3c(c2cc1Cl)CCCC3)NCC1CCC(C(=O)O)CC1 (stereo unspecified)	x	x	-3.0	x	1.2	x	x	x	x
Cc1ccc(N=C2C(=O)Nc3ccccc32)cc1C	x	x	12.4	x	-2.8	x	x	x	x
CS(=O)(=O)N1CCc2cc(-c3csc(NC(=O)Cc4ccccc4)n3)ccc21	1	53.2*	16.3	-3.7	4.3	14.5	46.4*	6.1	6.9
COc1cc(NC(=O)c2ccc3c(c2)OCCO3)ccc1NC(=O)c1cccs1	0.7	20.9	2.7	29.8	3.4	17.4	x	x	x
CCC(=O)NN1CCN(c2ccncc2S(=O)(=O)N2CCCCC2)CC1	x	x	1.1	x	-0.3	x	x	x	x
CNc1nc2c(c(=O)n(C)c(=O)n2C)n1Cc1ccccc1	1	54.9*	9.8	-3.1	0.8	-7.0	34.4	13.3*	18.1*
Cc1oc(-c2ccc(Cl)cc2)nc1CN1CCCC(C(=O)N2CCN(C(=O)c3ccco3)CC2)C1 (stereo unspecified)	1.1	79.3*	23.8	-9.5	-1.1	19.4	72.3*	26.0*	11.6
COC(=O)c1cc(S(=O)(=O)N2CCC(c3cc(OC)ccc3OC)C2)c[nH]1 (stereo unspecified)	x	x	-3.5	x	1.9	x	x	x	x
CC(=O)Nc1ccc(S(=O)(=O)Oc2ccc(N3C(=O)C4CCCCC4C3=O)cc2)cc1 (stereo unspecified)	1	73.1*	-0.7	-2.7	2.0	-16.8	61.1*	20.4*	18.5*
O=C(c1ccc(Cl)cc1)N1CCCCC(Sc2nnc(-c3ccc4c(c3)OCO4)o2)C1=O (stereo unspecified)	0.7	98.3*	68.7*	28.9	30.9*	47.7	85.1*	69.7*	39.6*
c1ccc(-c2noc(-c3ccc4c(c3)OCO4)n2)cc1	0.3	66.3*	42.8	68.6*	-0.7	44.5	27.4	5.9	-63.1
Cc1ccc(NC(=O)c2noc3c2CCC3)cc1C	0.5	13.7	26.7	49.1	2.2	17.2	x	x	x
Cc1cc(/C=N/n2cnnc2)c(C)n1-c1ccc(OCc2ccc(Cl)cc2)cc1	0.9	77.1*	17.6	5.0	5.7	-3.3	60.6*	17.5*	15.4
SMILES	FLuc act counter	STAT3 inh-1	TRAIL sens C8	FLuc inh counter	HSP90 refold inh	PPC-1+TRAIL kill	STAT3 inh-2	NFkB inh 2	STAT1 inh STAT3c
CC(=O)N1CCN(CC(=O)Nc2ccccc2Sc2ccc(Cl)cc2)CC1	1	-2.1	-1.9	-4.0	0.2	13.4	x	x	x
Cc1cccnc1NC(=O)CN1C(=O)NC(C)(c2ccc3ccccc3c2)C1=O (stereo unspecified)	x	x	-12.0	x	x	x	x	x	x
CC(C)c1ccc(NC(=O)C2CCCCC2C(=O)O)cc1 (stereo unspecified)	1	49.7*	-12.2	0.3	-4.8	7.3	14.2	1.8	0.5
COc1cc(/C=N/Nc2ccc(C(F)(F)F)cn2)cc(OC)c1O	1	48.5*	12.3	-3.6	0.0	-18.8	27.4	-0.1	-3.4
CCOC(=O)C1(C)/C(=N/Nc2ccccc2OC)C(=O)C(=O)N1c1ccccc1 (stereo unspecified)	1	14.1	2.6	0.1	-2.8	-3.8	x	x	x
Clc1ccc(-c2nnc(-c3ccccc3)o2)c(Cl)c1	0.1	58.6*	69.6*	86.0*	7.3	50.0	33.8	-5.2	-77.3
O=C(Nc1ccccc1)OCCOc1ccc(Br)cc1	x	x	-4.3	x	-1.0	x	x	x	x
Cn1nc(CC(=O)Nc2ccc3c(c2)OCCO3)c2ccccc2c1=O	1	82.9*	14.3	-3.5	5.2	27.4	78.3*	34.0*	28.4*
CCOC(=O)c1c(NC(=O)C(=O)N/N=C/c2ccccc2O)sc2c1CCCCC2	1	-3.3	4.8	0.3	-1.4	12.6	x	x	x
Cc1cc(C(=O)c2ccccc2)nc2ccccc12	1.1	6.1	-1.9	-7.8	1.4	47.5	x	x	x
O=C(O)c1ccc(CSc2nnc(-c3cccnc3)n2-c2ccc(Br)cc2)cc1	1	24.4	-2.2	-4.2	0.3	2.9	x	x	x
Cc1cc(/C=C2\Sc3ccccc3N2C)cc(C)[n+]1CC1CCCO1 (stereo unspecified)	1	82.7*	12.9	-4.6	2.1	32.6	84.3*	19.8*	11.2
Cc1ccc(C(=O)Oc2ccccc2N2C(=O)C3CCCCC3C2=O)cc1 (stereo unspecified)	1	53.7*	-2.5	-3.2	-0.9	0.6	38.3	-0.7	5.7
CC(=O)N(CC#CCN(C(C)=O)c1ccccc1)c1ccccc1	x	x	5.5	x	x	x	x	x	x
CN(C(=O)c1ccccc1)c1nc2ccccc2s1	0.2	56.4*	72.1*	84.0*	2.6	49.4	9.6	-38.1	-120.0
CSc1ccccc1-c1nnc(-c2ccc(Cl)c(Cl)c2)o1	0.9	-31.7	-4.5	5.5	-5.8	0.1	x	x	x

High-throughput results deposited in PubChem BioAssay by several laboratories.
